EBI2 antag: antagonists of human EBI2 receptor; P32249; EBI2 beta-arrestin recruitment, luminescence, 7a,25-OHC stimulated; inhibition, % at 5 µM; hit rate 0.81% among 360,000; AID 651636; in the data active = inhibition above about 38%;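 also: enzyme fragment complementation signal reports receptor beta-arrestin coupling in cells; 0% = agonist plus DMSO wells and 100% = wells without agonist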
CCR6 antagonist: blocks CCL20-driven beta-arrestin recruitment at human CCR6 | hit rate 0.49% among 340,000 | CHO-K1 CCR6 PathHunter beta-arrestin, luminescence, CCL20-stimulated | P51684 | inhibition, % at 20 µM;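 active = compounds whose inhibition of the agonist-driven luminescence signal at 20 µM reaches about 50%, limit read from the data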;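 also: cells stimulated with CCL20 at 14 nM final; plate controls were DMSO with CCL20 for no effect and DMSO without agonist for full effect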
APJ antagonist: antagonists of human APJ apelin receptor; P35414; CHO-K1 APJ beta-arrestin complementation, luminescence; AID 2521; inhibition, % at 20 µM; hit rate 0.32% among 330,000;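 active = inhibition above about 40% at 20 µM, limit read from the data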;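 also: cells challenged with 10 nM apelin-13 agonist together with compound; plate controls were apelin-13 plus DMSO wells for no effect and DMSO wells lacking apelin-13 for full effect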
APJ ag: activates the human apelin receptor APJ; P35414; CHO-K1 APJ PathHunter beta-arrestin, luminescence; 0% DMSO wells, 100% apelin; activation, % at 20 µM; hit rate 0.11% among 330,000; AID 2520;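 active = activation more than six SD over the plate average, tested at 20 µM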;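 also: 0% = DMSO alone and 100% = apelin-13 at 10 nM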
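Incubation: overnight seeding, 90 min compound at 25 °C, 1 h detection; test system: PathHunter CHO-K1 APJ (AGTRL-1) beta-arrestin reporter cells; amount: 1000 cells/well; doses: one dose, 20 µM compound, 1% DMSO; measured by: beta-gal luminescence; measure: agonist-driven arrestin binding to APJ; benchmarks: negative DMSO alone, positive Apelin-13 at 10 nM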
CXCR6 block: blocks human CXCR6 beta-arrestin recruitment | O00574 | CHO-K1 PathHunter CXCR6 beta-arrestin, luminescence | inhibition, % at 20 µM | hit rate 0.36% among 360,000 | AID 602244; in the data active = inhibition above about 34%, passing the limit was not always enough;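 also: antagonist mode with CXCL16 agonist at 10 nM final; 0% = 10 nM CXCL16 with DMSO and 100% = unstimulated wells without agonist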
Target sequence (O00574 whole entry, looked up): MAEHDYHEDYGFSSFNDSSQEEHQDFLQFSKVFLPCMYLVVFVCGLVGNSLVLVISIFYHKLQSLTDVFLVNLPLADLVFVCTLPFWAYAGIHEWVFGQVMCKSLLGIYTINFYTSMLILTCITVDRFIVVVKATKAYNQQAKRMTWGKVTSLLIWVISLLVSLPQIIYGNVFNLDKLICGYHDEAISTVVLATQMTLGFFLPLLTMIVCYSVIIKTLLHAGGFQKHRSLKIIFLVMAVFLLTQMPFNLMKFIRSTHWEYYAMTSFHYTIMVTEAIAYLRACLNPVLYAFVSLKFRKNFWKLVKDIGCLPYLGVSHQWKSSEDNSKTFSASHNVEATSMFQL
APJ antag conf: confirmation of human APJ apelin receptor antagonists. APJ beta-arrestin recruitment, luminescence, antagonist mode. inhibition, % at 20 µM. hit rate 66% among 950. shares compounds with APJ antagonist. AID 2766; in the data active = inhibition above about 50%
Numbers without * were called inactive; . = no result shown. Shown are actives, neighbours in structure and some others; about 1.5% of the full set was active somewhere.

SMILES	EBI2 antag	CCR6 antagonist	APJ antagonist	APJ ag	CXCR6 block	APJ antag conf
O=C(Cn1ncc2c1-c1ccccc1OC2)N1CCN(c2ccccn2)CC1	3.3	5.4	7.4	-3.5	-3.1	.
O=C1Nc2ccccc2C1=Nc1ccc(Br)cc1	16.1	68.8*	63.0*	-14.2	42.3*	146.8*
CN1C2C=C3C(C#N)=C(N)C(C#N)(C#N)[C@@H](c4ccc(Cl)cc4)[C@@H]3C1CC2 (some centres not stated)	31.6	11.3	14.3	-1.3	13.6	.
CCOc1ccc(N=C2NC(=O)S/C2=C\c2ccc(N(C)C)cc2)cc1	17.0	43.6	43.0*	-5.2	11.8	60.5*
CC(=O)c1ccc(N=C2C(=O)Nc3ccccc32)cc1	4.2	-0.5	104.4*	-18.9	69.1*	155.4*
COc1nc(-c2ccccc2)cc(-c2ccc(OC)c(OC)c2)n1	-1.9	-17.8	-16.7	-0.1	1.2	.
CCOc1ccc(Cl)cc1-c1cc(C(=O)Nc2ccc(Br)cc2)[nH]n1	24.0	.	.	.	-4.4	.
COc1cc(/C=C2\SC(N)=NC2=O)cc(Cl)c1O	-5.1	7.7	11.9	-2.6	12.1	.
Cc1ccc(C(=O)COC(=O)CCC(=O)Nc2ccccc2Cl)cc1[N+](=O)[O-]	12.3	32.6	44.5*	-7.6	17.2	75.0*
COc1cccc(N=Nc2ccc3cccnc3c2O)c1	32.0	41.5	61.2*	-10.1	20.7	60.6*
CCS(=O)(=O)N1Cc2ccccc2CC1C(=O)Nc1nc2ccccc2[nH]1 (configuration not stated)	0.8	5.7	2.8	3.7	-0.2	.
COc1cc(SC)ccc1C(=O)OCC(=O)NCC(C)C	-3.9	1.9	41.5*	-1.7	2.8	-2.7
CC(=O)C1=C(c2ccccc2)N(C(C)=O)n2c(C)nnc2S1	34.7	99.6*	105.1*	-17.6	31.0	152.1*
O=C(COc1ccccc1)Nc1ccc(S(=O)(=O)N2CCCCCC2)cc1	29.1	14.4	-5.6	1.0	3.2	.
COc1cc(/C=C2/SC(=S)N(C)C2=O)ccc1OC(=O)c1ccco1	-0.1	49.0	46.2*	-4.8	28.5	48.4
Cc1cc(NC(=O)c2c(F)cccc2F)n(-c2nc3ccccc3[nH]2)n1	15.1	27.2	44.3*	-9.4	4.9	4.8
Cc1ccccc1NCC(=O)c1ccc(Br)cc1	8.6	49.4	46.2*	-14.2	22.4	99.5*
CCOC(=O)c1c(C2COc3ccccc3O2)csc1NC(=O)c1ccco1 (configuration not stated)	23.4	10.1	42.7*	-9.0	8.2	77.1*
COc1ccc2nc(NC(=O)CSC3=NCCS3)sc2c1	1.9	15.8	41.3*	-3.0	-0.5	-12.6
CCOC(=O)C1=CN(c2cccc(F)c2)C=C(C(=O)OCC)C1c1cc(OC)c(O)c([N+](=O)[O-])c1	6.7	49.4	44.1*	-3.7	26.8	23.1
Cc1cc(NC(=O)/C(C#N)=C\c2ccc(-c3ccc(SC(F)F)cc3)o2)n(-c2ccccc2)n1	-4.3	45.1	.	.	19.3	.
N#C/C(=C\c1ccc(O)c(O)c1)C(=O)N1CCCC1	7.7	19.0	21.7	-1.3	19.9	.
CCCCN(C)c1c(C)nc2ccc(C(=O)N(C)Cc3ccco3)cn12	-15.2	.	.	.	10.9	.
NC(=O)c1ccccc1OCC(=O)N1CCC(Cc2ccccc2)CC1	-6.5	8.2	42.9*	-0.6	-0.6	-31.9
Cc1cc(Nc2nc3ccccc3nc2Cl)n(-c2ccc([N+](=O)[O-])cc2)n1	39.6	56.0*	48.9*	-11.9	32.9	-2.3
SMILES	EBI2 antag	CCR6 antagonist	APJ antagonist	APJ ag	CXCR6 block	APJ antag conf
CCOCC(=O)N1CCC(Cc2ccccc2)CC1	9.8	-6.2	5.8	1.2	-17.0	.
CC(C)C[C@H]1CNC(=S)N1C[C@H]1CCCN1C[C@H](Cc1ccc(O)cc1)N1C[C@H](Cc2ccccc2)N(CCc2ccccc2)C1=S	15.6	.	.	.	13.8	.
CC(=O)N/N=C(/c1ccccc1)C(O)c1ccccc1 (configuration not stated)	-3.5	3.1	42.9*	0.3	4.7	-10.3
O=C(COC(=O)c1ccncc1)c1ccc(Cl)c(Cl)c1	-4.6	15.1	74.2*	-11.7	0.7	85.5*
Oc1csc(Cc2nc(-c3ccc(Br)cc3)cs2)n1	3.7	20.6	-8.1	-3.1	4.6	.
Cc1ccc(NNC(=O)c2cc(C(C)(C)C)nn2Cc2ccccc2)cc1	15.6	35.1	41.0*	-10.5	18.6	102.6*
CCSC1(SCC)N=C(N)C2(C#N)C(c3ccc(OC)c(OC)c3OC)C12C#N (configuration not stated)	20.8	57.8*	51.1*	-4.0	38.8	71.5*
CCOC(=O)C1(C)CCCN1C(=O)c1ccc(OC)cc1 (configuration not stated)	-4.9	.	.	.	4.6	.
COc1ccc(CN2C(=O)C(C)Nc3ncnc(N4CCN(c5ccccc5)CC4)c32)cc1 (configuration not stated)	32.8	80.2*	68.1*	-11.8	68.1*	115.2*
COc1ccc(Br)cc1S(=O)(=O)N(CC(=O)N1CCOCC1)c1ccccc1	-14.5	5.2	-3.4	1.3	1.0	.
CCCCn1nnnc1C(C1CC1)N1CCN(C/C=C/c2ccccc2)CC1 (configuration not stated)	14.5	.	.	.	2.4	.
OCC1(CO)COC(c2ccccc2)=N1	6.7	3.1	15.5	-4.0	10.0	.
COc1cc(/C=C2\SC(=S)N(N(C)c3ccccc3)C2=O)ccc1O	-0.3	14.5	56.4*	-10.9	2.7	95.4*
COc1ccc(CN(C)C[C@@H]2OCCCC[C@H](C)Oc3ccc(NC(=O)Nc4ccc(F)cc4)cc3C(=O)N([C@H](C)CO)C[C@H]2C)cc1	-5.1	.	.	.	2.2	.
CCCCN1C(=O)C(CC(=O)NCCN2CCOCC2)CC(C(=O)N(CC)CC)=C1C (configuration not stated)	-0.2	.	.	.	2.5	.
COc1ccc(N=Nc2ccc(O)c3ncccc23)cc1	12.1	38.2	45.7*	-8.8	23.4	83.6*
O=C(NN1C(=O)/C(=C/c2ccc(O)c(O)c2)SC1=S)c1ccccc1	17.3	64.4*	48.0*	-9.5	51.5*	106.0*
CCN(CC)C(=S)SSC(=S)N(CC)CC	12.3	59.6*	71.0*	-14.8	50.6*	107.7*
COc1ccc(N=C2C(=O)N3c4c(cccc42)C(C)=CC3(C)C)cc1	-2.2	50.3*	45.7*	-3.1	30.4	88.9*
CCOC(=O)C(C(=O)OCC)c1cc(Br)c2noc3c2c1C(=O)c1ccccc1-3	-5.2	82.8*	40.9*	-4.5	77.7*	105.2*
CC(C)(C)OC(=O)C[C@@H]1C/C=C\C[C@H](CC(=O)N(CCO)Cc2ccccc2)C(=O)NC[C@@H](c2ccccc2)OC1=O	23.2	56.0*	54.2*	-8.6	56.1*	100.2*

Screening data deposited in PubChem BioAssay by Sanford-Burnham Center for Chemical Genomics.
